Converted amounts (≈) assume the structure as drawn. The source made the active and inactive calls. No cut-off for these calls is given here.
Columns and labels:
Type in all cases: functional
[1] = test system: Escherichia coli; assay: Antibacterial activity against Escherichia coli MTCC 739 assessed as inhibition of bacterial growth incubated for 24 hrs by agar well diffusion method; conditions: MTCC 739, 24 h
In short: (§1)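 Strains from MTCC; inoculum at 0.5 McFarland spread on Mueller-Hinton agar; 6 mm wells loaded with compound over 125–0.97 µg/mL; ciprofloxacin positive control (same range), DMSO negative control. Plates held 24 h at 37 °C; MIC taken as lowest concentration giving a clear inhibition zone. Triplicate runs, mean MIC reported.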

[2] = test system: Bacillus subtilis; assay: Antibacterial activity against Bacillus subtilis MTCC 121 assessed as inhibition of bacterial growth incubated for 24 hrs by agar well diffusion method; conditions: MTCC 121, 24 h; in short: as §1
[3] = test system: Pseudomonas aeruginosa; assay: Antibacterial activity against Pseudomonas aeruginosa MTCC 2453 assessed as inhibition of bacterial growth incubated for 24 hrs by agar well diffusion method; conditions: MTCC 2453, 24 h; in short: as §1
[4] = test system: Micrococcus luteus; assay: Antibacterial activity against Micrococcus luteus MTCC 2470 assessed as inhibition of bacterial growth incubated for 24 hrs by agar well diffusion method; conditions: MTCC 2470, 24 h; in short: as §1
[5] = test system: Candida albicans; assay: Antifungal activity against Candida albicans MTCC 3017 assessed as inhibition of fungal growth incubated for 24 hrs by agar well diffusion method
In short: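 Candida strains from MTCC, pre-cultured and spread on Mueller Hinton agar. Wells received compound dissolved in 10% DMSO, 125–0.97 µg/mL; miconazole standard over the same range, DMSO negative control. After 24 h at 37 °C, MIC was read as the lowest concentration giving an inhibition zone. Duplicate experiments, means given.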

[6] = test system: Staphylococcus aureus; assay: Antibacterial activity against Staphylococcus aureus MLS-16 MTCC 2940 assessed as inhibition of bacterial growth incubated for 24 hrs by agar well diffusion method; conditions: MLS-16 MTCC 2940, 24 h; in short: as §1
[7] = test system: Staphylococcus aureus; assay: Antibacterial activity against Staphylococcus aureus MTCC 96 assessed as inhibition of bacterial growth incubated for 24 hrs by agar well diffusion method; conditions: MTCC 96, 24 h; in short: as §1
[8] = test system: Raoultella planticola; assay: Antibacterial activity against Klebsiella planticola MTCC 530 assessed as inhibition of bacterial growth incubated for 24 hrs by agar well diffusion method; conditions: MTCC 530, 24 h; in short: as §1
[9] = test system: Pseudomonas aeruginosa; assay: Bactericidal activity against Pseudomonas aeruginosa MTCC 2453 assessed as bacterial killing incubated for 24 hrs; conditions: MTCC 2453, 24 h
In short: (§2)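 Broth tube assay: compound at 0–125 µg/mL in Mueller Hinton broth, overnight culture added to 0.5 McFarland (1.5 × 10^8 cfu/mL), held 24 h at 37 °C. 10 µL from each tube plated on Mueller Hinton agar. MBC is the lowest concentration that kills the strain. Duplicates, means reported.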

[10] = test system: Staphylococcus aureus; assay: Bactericidal activity against Staphylococcus aureus MLS-16 MTCC 2940 assessed as bacterial killing incubated for 24 hrs; conditions: MLS-16 MTCC 2940, 24 h; in short: as §2
[11] = test system: Micrococcus luteus; assay: Bactericidal activity against Micrococcus luteus MTCC 2470 assessed as bacterial killing incubated for 24 hrs; conditions: MTCC 2470, 24 h; in short: as §2
[12] = test system: Escherichia coli; assay: Bactericidal activity against Escherichia coli MTCC 739 assessed as bacterial killing incubated for 24 hrs; conditions: MTCC 739, 24 h; in short: as §2
[13] = test system: Bacillus subtilis; assay: Bactericidal activity against Bacillus subtilis MTCC 121 assessed as bacterial killing incubated for 24 hrs; conditions: MTCC 121, 24 h; in short: as §2
[14] = test system: Raoultella planticola; assay: Bactericidal activity against Klebsiella planticola MTCC 530 assessed as bacterial killing incubated for 24 hrs; conditions: MTCC 530, 24 h; in short: as §2
[15] = test system: Staphylococcus aureus; assay: Bactericidal activity against Staphylococcus aureus MTCC 96 assessed as bacterial killing incubated for 24 hrs; conditions: MTCC 96, 24 h; in short: as §2

Compound | MIC [1] | MIC [2] | MIC [3] | MIC [4] | MIC ([5]; MTCC 3017, 24 h) | MIC [6] | MIC [7] | MIC [8] | MBC [9] | MBC [10] | MBC [11] | MBC [12] | MIC [5] | MBC [13] | MBC [14] | MBC [15]
COc1ccc2c(c1)Cc1c(C(=O)N/N=C/c3cc(OC)c(OC)c(OC)c3)n[nH]c1-2 | > 125 µg/mL | 3.9 µg/mL (≈ 9.23 µM) | > 125 µg/mL | 3.9 µg/mL (≈ 9.23 µM) | > 125 µg/mL | 7.8 µg/mL (≈ 18.5 µM) | 15.6 µg/mL (≈ 36.9 µM) | > 125 µg/mL |  |  |  |  |  |  |  | 
COc1cc(/C=N/NC(=O)c2n[nH]c3c2Cc2cc(F)ccc2-3)cc(OC)c1OC | 3.9 µg/mL (≈ 9.5 µM) | 3.9 µg/mL (≈ 9.5 µM) | 7.8 µg/mL (≈ 19 µM) | 7.8 µg/mL (≈ 19 µM) | > 125 µg/mL | 7.8 µg/mL (≈ 19 µM) | 3.9 µg/mL (≈ 9.5 µM) | 7.8 µg/mL (≈ 19 µM) |  |  |  |  |  |  |  | 
COc1ccc(/C=N/NC(=O)c2n[nH]c3c2Cc2ccccc2-3)cc1OC | > 125 µg/mL | > 125 µg/mL | > 125 µg/mL | > 125 µg/mL | > 125 µg/mL | > 125 µg/mL | > 125 µg/mL | > 125 µg/mL |  |  |  |  |  |  |  | 
O=C(N/N=C/c1c(F)cc(F)cc1F)c1n[nH]c2c1Cc1ccccc1-2 | > 125 µg/mL | 15.6 µg/mL (≈ 43.8 µM) | > 125 µg/mL | > 125 µg/mL | > 125 µg/mL | > 125 µg/mL | > 125 µg/mL | > 125 µg/mL |  |  |  |  |  |  |  | 
O=C(N/N=C/c1ccc(Cl)cc1)c1n[nH]c2c1Cc1cc(F)ccc1-2 | > 125 µg/mL | 7.8 µg/mL (≈ 22 µM) | > 125 µg/mL | > 125 µg/mL | > 125 µg/mL | 15.6 µg/mL (≈ 44 µM) | 15.6 µg/mL (≈ 44 µM) | > 125 µg/mL |  |  |  |  |  |  |  | 
COc1cc(/C=N/NC(=O)c2n[nH]c3c2Cc2ccccc2-3)cc(OC)c1OC | > 125 µg/mL | 7.8 µg/mL (≈ 19.9 µM) | > 125 µg/mL | > 125 µg/mL | > 125 µg/mL | 15.6 µg/mL (≈ 39.8 µM) | 15.6 µg/mL (≈ 39.8 µM) | > 125 µg/mL |  |  |  |  |  |  |  | 
O=C(N/N=C/c1ccc(Cl)cc1)c1n[nH]c2c1Cc1ccccc1-2 | 7.8 µg/mL (≈ 23.2 µM) | 7.8 µg/mL (≈ 23.2 µM) | > 125 µg/mL | > 125 µg/mL | > 125 µg/mL | 3.9 µg/mL (≈ 11.6 µM) | 3.9 µg/mL (≈ 11.6 µM) | > 125 µg/mL |  |  |  |  |  |  |  | 
O=C(O)c1cn(C2CC2)c2cc(N3CCNCC3)c(F)cc2c1=O [CIPROFLOXACIN] | 0.9 µg/mL (≈ 2.72 µM) | 0.9 µg/mL (≈ 2.72 µM) | 0.9 µg/mL (≈ 2.72 µM) | 0.9 µg/mL (≈ 2.72 µM) |  | 0.9 µg/mL (≈ 2.72 µM) | 0.9 µg/mL (≈ 2.72 µM) | 0.9 µg/mL (≈ 2.72 µM) | 1.9 µg/mL (≈ 5.73 µM) | 1.9 µg/mL (≈ 5.73 µM) | 1.9 µg/mL (≈ 5.73 µM) | 1.9 µg/mL (≈ 5.73 µM) | inactive | 1.9 µg/mL (≈ 5.73 µM) | 1.9 µg/mL (≈ 5.73 µM) | 1.9 µg/mL (≈ 5.73 µM)
COc1ccc(/C=N/NC(=O)c2n[nH]c3c2Cc2cc(F)ccc2-3)cc1OC | > 125 µg/mL | > 125 µg/mL | > 125 µg/mL | > 125 µg/mL | > 125 µg/mL | 3.9 µg/mL (≈ 10.3 µM) | > 125 µg/mL | > 125 µg/mL |  |  |  |  |  |  |  | 
COc1cc(/C=N/NC(=O)c2n[nH]c3c2Cc2cc(F)ccc2-3)ccc1O | > 125 µg/mL | > 125 µg/mL | > 125 µg/mL | > 125 µg/mL | 31.2 µg/mL (≈ 85.2 µM) | 3.9 µg/mL (≈ 10.6 µM) | > 125 µg/mL | > 125 µg/mL |  |  |  |  |  |  |  | 
COc1ccc2c(c1)Cc1c(C(=O)N/N=C/c3ccc(Br)cc3)n[nH]c1-2 | > 125 µg/mL | > 125 µg/mL | > 125 µg/mL | > 125 µg/mL | > 125 µg/mL | > 125 µg/mL | > 125 µg/mL | > 125 µg/mL |  |  |  |  |  |  |  | 
O=C(N/N=C/c1ccc(Br)cc1)c1n[nH]c2c1Cc1ccccc1-2 | > 125 µg/mL | 15.6 µg/mL (≈ 40.9 µM) | > 125 µg/mL | > 125 µg/mL | > 125 µg/mL | 15.6 µg/mL (≈ 40.9 µM) | 15.6 µg/mL (≈ 40.9 µM) | > 125 µg/mL |  |  |  |  |  |  |  | 
COc1ccc2c(c1)Cc1c(C(=O)N/N=C/c3ccc(O)cc3)n[nH]c1-2 | > 125 µg/mL | 7.8 µg/mL (≈ 22.4 µM) | > 125 µg/mL | 3.9 µg/mL (≈ 11.2 µM) | > 125 µg/mL | 7.8 µg/mL (≈ 22.4 µM) | 7.8 µg/mL (≈ 22.4 µM) | > 125 µg/mL |  |  |  |  |  |  |  | 
O=C(N/N=C/c1ccc(Br)cc1)c1n[nH]c2c1Cc1cc(F)ccc1-2 | > 125 µg/mL | 7.8 µg/mL (≈ 19.5 µM) | > 125 µg/mL | > 125 µg/mL | > 125 µg/mL | 15.6 µg/mL (≈ 39.1 µM) | 7.8 µg/mL (≈ 19.5 µM) | > 125 µg/mL |  |  |  |  |  |  |  | 
COc1ccc2c(c1)Cc1c(C(=O)N/N=C/c3ccc(Cl)cc3)n[nH]c1-2 | 3.9 µg/mL (≈ 10.6 µM) | 7.8 µg/mL (≈ 21.3 µM) | > 125 µg/mL | 3.9 µg/mL (≈ 10.6 µM) | > 125 µg/mL | 7.8 µg/mL (≈ 21.3 µM) | 3.9 µg/mL (≈ 10.6 µM) | > 125 µg/mL |  |  |  |  |  |  |  | 
COc1ccc2c(c1)Cc1c(C(=O)N/N=C/c3ccc(OC)c(OC)c3)n[nH]c1-2 | > 125 µg/mL | 7.8 µg/mL (≈ 19.9 µM) | > 125 µg/mL | 3.9 µg/mL (≈ 9.94 µM) | > 125 µg/mL | 7.8 µg/mL (≈ 19.9 µM) | 3.9 µg/mL (≈ 9.94 µM) | > 125 µg/mL |  |  |  |  |  |  |  | 
O=C(N/N=C/c1c(F)cc(F)cc1F)c1n[nH]c2c1Cc1cc(F)ccc1-2 | > 125 µg/mL | 7.8 µg/mL (≈ 20.8 µM) | > 125 µg/mL | > 125 µg/mL | 31.2 µg/mL (≈ 83.4 µM) | 3.9 µg/mL (≈ 10.4 µM) | 7.8 µg/mL (≈ 20.8 µM) | > 125 µg/mL |  |  |  |  |  |  |  | 

Source: ChEMBL document CHEMBL4373647, “Design, synthesis, and antimicrobial evaluation of 1,4-dihydroindeno[1,2-c]pyrazole tethered carbohydrazide hybrids: exploring their in silico ADMET, ergosterol inhibition and ROS inducing potential” (Medchemcomm, 2019)
